According to ChEMBL document CHEMBL5338743, “Identification of a Selective SCoR2 Inhibitor That Protects Against Acute Kidney Injury” (J Med Chem, 2023):
Activity calls are given as the source filed them. No cut-off for these calls is given here.

Legend:
[1] = target: T1, Aldo-keto reductase family 1 member A1 (Homo sapiens) (UniProt P14550); assay: (§1) Binding affinity to C-terminal 6His-tagged human recombinant SCoR2 AKR1A1 expressed in Escherichia coli BL21-CodonPlus competent cells assessed as thermal stability by measuring melting temperature at +/- 250 uM preincubated for 15 mins with NADP+ followed by compound addition and measured after 30 mins by SYPRO orange dye based DSF analysis (reference value: 51.4 degreeC)
T1 sequence (whole entry): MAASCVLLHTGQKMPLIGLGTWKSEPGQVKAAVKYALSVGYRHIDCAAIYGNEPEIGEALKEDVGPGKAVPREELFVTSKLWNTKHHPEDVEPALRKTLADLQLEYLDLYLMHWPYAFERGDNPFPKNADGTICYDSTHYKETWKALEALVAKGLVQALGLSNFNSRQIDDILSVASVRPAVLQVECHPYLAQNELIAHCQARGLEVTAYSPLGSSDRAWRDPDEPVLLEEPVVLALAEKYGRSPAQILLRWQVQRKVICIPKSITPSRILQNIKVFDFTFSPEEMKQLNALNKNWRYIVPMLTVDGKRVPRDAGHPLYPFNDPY
Method in brief: (§2)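 5 μM protein with or without 250 μM NADPH or NADP⁺ and 250 μM inhibitor; cofactor preincubated 15 min, then inhibitor 30 min at room temperature. 10X SYPRO Orange added; temperature ramped 25–70°C in 0.3°C steps. DMSO-matched controls (1%); duplicates.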

[2] = target: T1, Aldo-keto reductase family 1 member A1 (Homo sapiens); assay: as §1, with “NADPH” for “NADP+”; method in brief: as §2
[3] = target: T1, Aldo-keto reductase family 1 member A1 (Homo sapiens); assay: Binding affinity to C-terminal 6His-tagged human recombinant SCoR2 AKR1A1 expressed in Escherichia coli BL21-CodonPlus competent cells assessed as melting temperature at +/- 250 uM incubated for 45 mins by SYPRO orange dye based DSF analysis (reference value: 48.3 degreeC); method in brief: as §2
Mus musculus [4] = assay: In vivo inhibition of SCoR2 in C57BL/6J mouse assessed as reduction in SNO-CoA metabolic activity in brain at 120 mg/kg body weight, ip administered as single dose into abdomen measured after 18 hrs; format: functional, organism-based
Method in brief: (§3)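 Single i.p. injection into the mouse abdomen, DMSO vehicle; organs collected 18 h later. Tissues homogenized in 50 mM phosphate pH 7.0, 150 mM NaCl, EDTA/DTPA, then clarified; lysate started reactions with 200 μM SNO-CoA and 100 μM NADPH, 2 min, NADPH loss monitored, in triplicate. Compared with vehicle and SCoR2−/− kidneys.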

Mus musculus [5] = assay: In vivo inhibition of SCoR2 in C57BL/6J mouse assessed as reduction in SNO-CoA metabolic activity in spleen at 120 mg/kg body weight, ip administered as single dose into abdomen measured after 18 hrs; format: functional, organism-based; method in brief: as §3
Mus musculus [6] = assay: In vivo inhibition of SCoR2 in C57BL/6J mouse assessed as reduction in SNO-CoA metabolic activity in heart at 120 mg/kg body weight, ip administered as single dose into abdomen measured after 18 hrs; format: functional, organism-based; method in brief: as §3
Mus musculus [7] = assay: In vivo inhibition of SCoR2 in C57BL/6J mouse assessed as reduction in SNO-CoA metabolic activity in liver at 120 mg/kg body weight, ip administered as single dose into abdomen measured after 18 hrs; format: functional, organism-based; method in brief: as §3
Mus musculus [8] = assay: In vivo inhibition of AKR1B1 in mouse assessed as reduction in methyl glyoxylate metabolic activity in kidneys at 120 mg/kg body weight, ip administered as single dose into abdomen measured after 18 hrs; format: functional, organism-based
Homo sapiens = organism: Homo sapiens; assay: Selectivity index, ratio of IC50 for inhibition of human recombinant AKR1B1 expressed in Escherichia coli BL21-CodonPlus competent cells to IC50 for inhibition of human recombinant SCoR2 expressed in Escherichia coli BL21-CodonPlus competent cells
Method in brief: (§4)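 Purified enzyme at 200 nM (SCoR2 with 100 μM SNO-CoA; AKR1B1 with 100 μM methylglyoxylate) in 50 mM phosphate pH 7.0 with serial inhibitor dilutions; started with 100 μM NADPH, 2 min. Rate from 340 nm decrease, normalized to 20 nM protein activity; IC50 fitted, n=3. Selectivity taken as AKR1B1/SCoR2 IC50 ratio.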

[9] = target: Aldo-keto reductase family 1 member B1 (Homo sapiens, UniProt P15121); assay: Inhibition of C-terminal 6His-tagged human recombinant AKR1B1 expressed in Escherichia coli BL21-CodonPlus competent cells using methyl glyoxylate as substrate incubated for 2 mins in presence of NADPH; method in brief: as §4
[10] = target: T2, Aldo-keto reductase family 1 member A1 (Homo sapiens, UniProt P14550); assay: Inhibition of C-terminal 6His-tagged human recombinant SCoR2 AKR1A1 expressed in Escherichia coli BL21-CodonPlus competent cells using SNO-CoA as substrate incubated for 2 mins in presence of NADPH; method in brief: as §4
T2 sequence (P14550 whole entry): T1 sequence (whole entry)

[11] = In vivo inhibition of SCoR2 in ischemia/reperfusion induced acute kidney injury mouse model assessed as reduction in SNO-CoA metabolic activity in kidneys at 120 mg/kg, ip pretreated for 18 hrs followed by kidney injury surgery and measured after 24 hrs relative to control; format: functional; settings: time 42 hrs
Method in brief: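 Male mice (9–11 weeks, 25–28 g) dosed i.p. 18 h before renal ischemia–reperfusion surgery under isoflurane; kidneys taken 24 h after reperfusion. Kidney lysate SNO-CoA reductase activity measured with 200 μM SNO-CoA, 100 μM NADPH, 2 min, triplicate assays; DMSO-treated controls.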

Mus musculus [12] = assay: Protection against ischemia/reperfusion induced acute kidney injury in mouse assessed as reduction in blood urea nitrogen level at 120 mg/kg, ip pretreated for 18 hrs followed by kidney injury surgery and measured after 24 hrs; format: functional, organism-based; settings: time 42.0 hrs
Method in brief: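 Male mice (9–11 weeks, 25–28 g) given i.p. dose 18 h before ischemia–reperfusion AKI surgery under isoflurane; serum taken 24 h after reperfusion. Creatinine and BUN measured by a clinical laboratory; DMSO-treated controls.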

[13] = Renal toxicity in mouse assessed as effect on anatomy of cortex at 120 mg/kg, ip treated for 18 hrs under basal conditions by H and E staining based analysis; format: organism-based; settings: in vivo
Method in brief: (§5)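 Sham-operated mice given 120 mg/kg i.p. or vehicle; kidney cortex and medulla examined by H&E staining.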

[14] = Renal toxicity in mouse assessed as effect on anatomy of medulla at 120 mg/kg, ip treated for 18 hrs under basal conditions by H and E staining based analysis; format: organism-based; settings: in vivo; method in brief: as §5
Mus musculus [15] = assay: Protection against ischemia/reperfusion induced acute kidney injury in mouse assessed as reduction in tubular lysis at 120 mg/kg, ip pretreated for 18 hrs followed by kidney injury surgery and measured after 24 hrs by H and E staining based analysis; format: functional, organism-based; settings: time 42.0 hrs
Method in brief: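 Mice dosed i.p. 120 mg/kg 18 h before I/R surgery, kidneys harvested 24 h later, H&E-stained. Tubular lysis, brush-border loss and luminal debris scored 0–2 over more than five fields per animal; n=5 mice per group, vehicle controls.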

Mus musculus [16] = assay: Protection against ischemia/reperfusion induced acute kidney injury in mouse assessed as increase in SNO-PKM2 level in kidney at 120 mg/kg, ip pretreated for 18 hrs followed by kidney injury surgery and measured after 24 hrs by Western blot analysis; format: functional, organism-based; settings: time 42.0 hrs
Method in brief: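 Kidneys from sham or I/R mice (120 mg/kg i.p. or DMSO) homogenized in HEN buffer with MMTS, then SDS/MMTS blocking at 50°C for 20 min and acetone-precipitated. 2 mg lysate captured on thiopropyl-Sepharose with 50 mM ascorbate, 4 h in the dark; no-ascorbate controls. PKM2 detected by western blot and normalized to input PKM2, n=3.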

Tm [1]: 54.4 °C
Tm [2]: 53.4 °C
Tm [3]: 46.6 °C
IC50 [9]: 903 nM
IC50 [10]: 93 nM
SMILES: O=C1NC(=O)C2(N1)c1ccccc1-c1ccc(C3CC3)cc12 (configuration not stated)
inhibition (Mus musculus [4]): inactive
inhibition (Mus musculus [5]): Active
inhibition (Mus musculus [6]): Active
inhibition (Mus musculus [7]): Active
inhibition (Mus musculus [8]): inactive
Ratio IC50 (Homo sapiens): 9.7
inhibition in vivo at 120 mg/kg [11]: 80%
Activity (Mus musculus [12]): Active
Activity [13]: Non-Toxic
Activity [14]: Non-Toxic
Activity (Mus musculus [15]): Active
Activity (Mus musculus [16]): Active
